Screening results: PubChem, several laboratories
UBC9 SUMO inh: inhibitors of in vitro SUMOylation cascade, primary screen, biochemical, HTRF, uHTS. SUMO-conjugating enzyme UBC9 (Homo sapiens), P63279. HTRF SUMOylation assay, SAE1/SAE2 + UBC9. inhibition, % at 35 µM. actives 0.36% (n = 290,000). AID 2006, 2009; in the data active means inhibition above about 50%, passing the limit was not always enough
GSTO1 inh: inhibitors of recombinant GSTO1, primary screen, counter-screen for RBBP9 inhibitor project, biochemical, fluorescence polarization; activity-based probe fluorescence polarization; inhibition, % at 5.96 µM; actives 1.1% (n = 300,000); AID 1974, 2009;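 active means inhibition above the campaign mean inhibition plus 3 SD, cut at about 35% in these data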;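 further: 0% = GSTO1-1 with DMSO and 100% = wells lacking GSTO1-1 enzyme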
Redox H2O2 prof: compounds producing H2O2 with reducing agent – biochemical, NIH compound library profiling, artefact control for MLSCN library redox annotation, primary screen | actives 0.03% (n = 200,000) | DTT-dependent redox cycling H2O2, phenol red/HRP absorbance; 100% = 100 µM peroxide control, 0% = buffer | activation, % at 10 µM;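 active means activation of at least 50% relative to the plate's high and low controls in the primary single-dose screen; inactive means activation below 50%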;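 further: compound incubated with DTT at 0.8 mM final as the reducing agent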
Apaf-1 inh: inhibitors of human Apaf-1 apoptosome, primary screen, biochemical, DEVD-Rh110 fluorescence, uHTS | actives 0.71% (n = 330,000) | inhibition, % at 20 µM | reconstituted apoptosome caspase-3 activity; active means inhibition of at least 40% at 20 µM;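 further: plate controls were DMSO wells for no effect and DEVD-CHO caspase inhibitor wells for full effect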
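Assay system – apoptosome proteins · Medium – Hepes buffer, pH 7.5 · Also added – cytochrome c with DEVD-Rh110 · Timing – 30 min compound preincubation, 50 min activation, room temperature · Detection – Rh110 fluorescence, excitation 480 nm, emission 540 nm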
HKDC1 inh: HKDC1 hexokinase inhibitors, primary screen, biochemical, fluorescence, uHTS; inhibition, % at 20 µM; recombinant HKDC1, G6PDH/diaphorase resazurin coupled fluorescence; actives 0.16% (n = 340,000); Q2TB90;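 active means inhibition above about 35% when tested at 20 µM, limit read from the data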;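 further: plate controls were DMSO wells with enzyme for no effect and DMSO wells lacking enzyme for full effect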
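Test system: recombinant HKDC1 (HK5) hexokinase enzyme, produced in-house / Doses: 20 µM test compound, 1% DMSO / Timing: 90 min, room temperature / Detection: G6PDH/diaphorase-coupled fluorescence, 1 mM NADP, 100 µM resazurin, 525/613 nm / Control set: DMSO wells with and without enzyme mix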
HKDC1 act conf: HKDC1 hexokinase activators, confirmation, biochemical, single concentration. shares compounds with HKDC1 inh. recombinant HKDC1, G6PDH/diaphorase resazurin fluorescence; hits give low values. inhibition, % at 20 µM. actives 14% (n = 740). AID 504708, 2011;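 active means inhibition at or below a set negative limit, negative inhibition meaning the enzyme was activated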
The depositor's hits bear a star. A selection: hits, their analogues and other compounds. The true share with any hit is near 1.4%.

COC1(NS(=O)(=O)c2ccc(Br)cc2)C(C)=CC(=O)C=C1C was read as UBC9 SUMO inh 18, GSTO1 inh 7, Redox H2O2 prof -1, Apaf-1 inh 1, HKDC1 inh 50* and HKDC1 act conf 26.
`CC1=C(SCc2ccccc2)C(=O)c2ccccc2C1=O` gave HKDC1 inh 44* and HKDC1 act conf 24.
OCCN1CCN(CC/C=C2/c3ccccc3CSc3ccccc32)CC1 was read as GSTO1 inh 6, Apaf-1 inh -1 and HKDC1 inh -4.
Screening Cc1ccc(CNC(=O)C2CCCN(c3nc4ccsc4c(=O)s3)C2)cc1 (configuration not stated) returned UBC9 SUMO inh 22, GSTO1 inh -1, Redox H2O2 prof -2, Apaf-1 inh -8 and HKDC1 inh 5.
N#Cc1c(-c2ccco2)cc(-c2ccccc2)[nH]c1=O was read as UBC9 SUMO inh 36, GSTO1 inh 5, Apaf-1 inh -5 and HKDC1 inh 7.
Screening Cc1occc1-c1nnc(SCC(N)=O)o1 returned UBC9 SUMO inh -6, GSTO1 inh 5, Redox H2O2 prof -1, Apaf-1 inh -21 and HKDC1 inh -1.
For COc1ccc(/C=C/C(=O)NC(=S)NNC(=O)c2cnccn2)cc1 the results were UBC9 SUMO inh -27, GSTO1 inh 6, Apaf-1 inh -11, HKDC1 inh -40 and HKDC1 act conf -58*.
Screening Cc1cc(C(F)F)n2ncc(C(=O)NCCc3ccc(Cl)cc3)c2n1 returned UBC9 SUMO inh 5, GSTO1 inh 2, Redox H2O2 prof 0, Apaf-1 inh 19, HKDC1 inh 39* and HKDC1 act conf 36.
For O=C(CSc1nc2ccccc2c(=O)n1-c1ccc(F)cc1)NC1CCS(=O)(=O)C1 (configuration not stated) the results were Apaf-1 inh 5 and HKDC1 inh -6.
Screening O=C1/C(=C/c2cccnc2)CC/C1=C\c1cccnc1 returned UBC9 SUMO inh 7, GSTO1 inh -11, Redox H2O2 prof 0, Apaf-1 inh -1 and HKDC1 inh 6.
`Cc1cc(Nc2cc(Cl)nc(Sc3ccc(NC(=O)C4CC4)cc3)n2)n[nH]1` gave GSTO1 inh -14, Apaf-1 inh 2 and HKDC1 inh 3.
`Cc1nonc1C(=O)N/N=C/c1ccc(O)cc1O` gave UBC9 SUMO inh -3, GSTO1 inh 10, Redox H2O2 prof 0, Apaf-1 inh 1, HKDC1 inh -36 and HKDC1 act conf -34*.
Screening CCOC(=O)C1=C(Cc2ccc(Cl)cc2)C(=O)c2ccccc2C1=O returned UBC9 SUMO inh 15, GSTO1 inh 9, Redox H2O2 prof 1, Apaf-1 inh 8, HKDC1 inh 60* and HKDC1 act conf 39.
Cc1ccccc1C(=O)NCCCNC(=O)c1cnccn1 was read as UBC9 SUMO inh -3, GSTO1 inh 2, Apaf-1 inh 4 and HKDC1 inh -2.
`COc1ccc2cc(CCNC(=O)c3ccc(S(=O)(=O)N4CCCC4)cc3)c(=O)[nH]c2c1` gave UBC9 SUMO inh 9, GSTO1 inh -13, Apaf-1 inh 2, HKDC1 inh 33 and HKDC1 act conf 60.
Screening Nc1nc(-c2cccc(Br)c2)cs1 returned UBC9 SUMO inh -1, GSTO1 inh 2, Redox H2O2 prof 0, Apaf-1 inh -13, HKDC1 inh -65 and HKDC1 act conf -41*.
`CC(=O)Nc1cccc(/C(C)=N/NC(=O)c2ccc3c(c2)OCO3)c1` gave UBC9 SUMO inh 8, GSTO1 inh -6, Redox H2O2 prof 0, Apaf-1 inh -3 and HKDC1 inh 12.
Screening COC(=O)CCC(=O)OC1(C)C(=O)C=C2C=C(C3CC3)N(CCc3c[nH]c4ccccc34)C=C2C1=O (configuration not stated) returned UBC9 SUMO inh 21, GSTO1 inh 28, Apaf-1 inh 28 and HKDC1 inh 24.
CCc1ccc(C(=O)C(C)OC(=O)c2cccc(S(=O)(=O)N3CCOCC3)c2)cc1 (configuration not stated) was read as GSTO1 inh -5, Apaf-1 inh 24 and HKDC1 inh 8.
Oc1cc(-c2ccccc2)c2ccccc2c1 was read as UBC9 SUMO inh 1, GSTO1 inh 0, Redox H2O2 prof 0, Apaf-1 inh 21, HKDC1 inh 27 and HKDC1 act conf -6.
For O=C(NC1CCC(=O)N(CCOc2ccccc2)CC1)OCc1ccccc1 (configuration not stated) the results were UBC9 SUMO inh 0, GSTO1 inh 7, Apaf-1 inh 1 and HKDC1 inh -9.
CCOC(=O)c1c(NC(=O)CSc2nnnn2-c2ccc(OC)cc2)sc(C)c1C was read as UBC9 SUMO inh -4, GSTO1 inh 8, Redox H2O2 prof 0, Apaf-1 inh -3, HKDC1 inh -48 and HKDC1 act conf -42*.
Screening O=C(NCCc1c[nH]c2ccccc12)OCCCCOC(=O)NCCc1c[nH]c2ccccc12 returned GSTO1 inh -5, Apaf-1 inh 18 and HKDC1 inh 1.
CC1(C)CC[C@]2(C(=O)n3ccnc3)CC[C@]3(C)[C@H](C(=O)C=C4[C@@]5(C)C=C(C#N)C(=O)C(C)(C)[C@@H]5CC[C@]43C)[C@@H]2C1 was read as HKDC1 inh 48* and HKDC1 act conf 33.
`CCOc1ccc(-c2cc(C(=O)NCCCn3ccnc3)c3ccccc3n2)cc1` gave UBC9 SUMO inh 35, GSTO1 inh 1, Redox H2O2 prof 0, Apaf-1 inh -6 and HKDC1 inh -5.
`O=C(NCCCN1CCCC1=O)c1cccc(S(=O)(=O)N2CCCCC2)c1` gave Apaf-1 inh 11 and HKDC1 inh -7.
`c1ccc(-c2noc(CSc3nc4ccccc4o3)n2)cc1` gave UBC9 SUMO inh -6, GSTO1 inh 2, Redox H2O2 prof -1, Apaf-1 inh 8 and HKDC1 inh 1.
For Cc1ccc(C)c(S(=O)(=O)NCC(=O)OCC(=O)Nc2sccc2C(N)=O)c1 the results were Apaf-1 inh -1 and HKDC1 inh -4.
Cc1cccc(/C=C/C(=O)c2ccc([N+](=O)[O-])o2)c1 was read as GSTO1 inh 18, Apaf-1 inh 4, HKDC1 inh 50* and HKDC1 act conf 12.
`Oc1ccc(O)c(Cc2nc3ccccc3[nH]2)c1` gave UBC9 SUMO inh 0, GSTO1 inh 70*, Redox H2O2 prof 0, Apaf-1 inh -3, HKDC1 inh 54* and HKDC1 act conf 56.
NS(=O)(=O)c1ccc(N/N=C/c2ccc(O)cc2O)c([N+](=O)[O-])c1 was read as UBC9 SUMO inh 20, GSTO1 inh 4, Apaf-1 inh -17 and HKDC1 inh 1.
